The results in this text go back to ChEMBL document CHEMBL5380839, “Design and Pharmacological Characterization of α4β1 Integrin Cyclopeptide Agonists: Computational Investigation of Ligand Determinants for Agonism versus Antagonism” (J Med Chem, 2023).

Starred links: 1 amine or outer side, 2 acyl side, 3 side chain; linkers in the order of their positions; H or OH if unused. Positions of bridges follow the written chain, without caps; N, C: chain ends. Non-standard residues stand in square brackets, D forms with d. Residues, ends and D or L forms follow the SMILES beside them. Groups on a side chain read outwards from the residue. *: point of attachment. dPhe(4-NH2) = Nc1ccc(C[C@@H](N)C(=O)O)cc1; Phe(4-NH2) = Nc1ccc(C[C@H](N)C(=O)O)cc1; X1 = O=C(Cc1ccc(N[*:1])cc1)[*:2]; NH(2-Me-phenyl) = Cc1ccccc1N*; Phg = N[C@H](C(=O)O)c1ccccc1; d(β3hA) = C[C@@H](N)CC(=O)O; CO = O=C([*:1])[*:2]; NHPr = CCCN*

Data set [1] deals with T1, Integrin alpha4/beta7 complex (Homo sapiens, UniProt P26010+P48169). Nature of the data set: Agonist activity at alpha4beta7 integrin receptor in human RPMI-8866 cells assessed as inhibition of mucosal vascular add-ressin cell adhesion molecule 1-induced cell adhesion pre-incubated for 30 mins followed by 30 mins incubation in mucosal vascular add-ressin cell adhesion molecule 1 coated wells by fluorescence plate reader assay. In kind it is cell-based.
T1 sequence (P48169 whole entry): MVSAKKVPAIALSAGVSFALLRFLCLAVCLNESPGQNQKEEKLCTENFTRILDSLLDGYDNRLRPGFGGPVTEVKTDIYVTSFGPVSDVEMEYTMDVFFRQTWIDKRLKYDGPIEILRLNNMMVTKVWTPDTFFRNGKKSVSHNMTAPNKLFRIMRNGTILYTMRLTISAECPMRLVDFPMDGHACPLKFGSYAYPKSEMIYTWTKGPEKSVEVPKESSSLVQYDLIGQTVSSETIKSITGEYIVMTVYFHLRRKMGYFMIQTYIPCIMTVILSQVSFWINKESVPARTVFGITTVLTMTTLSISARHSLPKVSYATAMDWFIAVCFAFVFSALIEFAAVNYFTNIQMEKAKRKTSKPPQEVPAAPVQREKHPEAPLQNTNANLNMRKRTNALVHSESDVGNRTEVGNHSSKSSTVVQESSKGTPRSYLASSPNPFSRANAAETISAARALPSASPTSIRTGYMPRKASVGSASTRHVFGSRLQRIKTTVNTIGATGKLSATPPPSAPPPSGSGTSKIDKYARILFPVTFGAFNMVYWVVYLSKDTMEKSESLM
T1 sequence (P26010 whole entry): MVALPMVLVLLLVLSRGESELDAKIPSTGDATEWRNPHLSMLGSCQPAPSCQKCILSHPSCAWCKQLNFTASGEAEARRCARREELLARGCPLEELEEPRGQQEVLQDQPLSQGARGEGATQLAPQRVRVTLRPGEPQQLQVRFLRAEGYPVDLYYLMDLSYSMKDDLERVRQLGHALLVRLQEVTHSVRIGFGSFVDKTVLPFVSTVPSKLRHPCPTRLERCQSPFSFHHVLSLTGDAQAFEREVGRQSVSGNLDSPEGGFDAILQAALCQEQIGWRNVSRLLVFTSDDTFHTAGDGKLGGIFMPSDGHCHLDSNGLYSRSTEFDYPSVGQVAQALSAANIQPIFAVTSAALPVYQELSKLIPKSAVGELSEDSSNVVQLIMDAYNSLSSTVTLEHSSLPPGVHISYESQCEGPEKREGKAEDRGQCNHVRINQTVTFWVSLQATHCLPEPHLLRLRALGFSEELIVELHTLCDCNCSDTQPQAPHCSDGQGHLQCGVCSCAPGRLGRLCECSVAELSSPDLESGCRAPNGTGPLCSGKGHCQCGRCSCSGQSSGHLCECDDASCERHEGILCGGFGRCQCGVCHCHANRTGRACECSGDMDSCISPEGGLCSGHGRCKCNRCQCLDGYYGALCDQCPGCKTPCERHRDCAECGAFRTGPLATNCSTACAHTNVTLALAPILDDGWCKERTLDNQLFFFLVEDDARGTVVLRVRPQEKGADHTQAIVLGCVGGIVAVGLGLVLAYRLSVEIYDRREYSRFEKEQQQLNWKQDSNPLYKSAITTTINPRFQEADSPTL

Data set [2] deals with T2, Integrin alpha-M/beta-2 (Homo sapiens, UniProt P05107+P11215). Briefly: Agonist activity at alphaMbeta2 integrin receptor in human HL-60 cells assessed as inhibition of fibrinogen-induced cell adhesion pre-incubated for 30 mins followed by 30 mins incubation in fibrinogen coated wells by fluorescence plate reader assay. In kind it is cell-based.
T2 sequence (P05107 23-769 limits assumed, other chains not shown): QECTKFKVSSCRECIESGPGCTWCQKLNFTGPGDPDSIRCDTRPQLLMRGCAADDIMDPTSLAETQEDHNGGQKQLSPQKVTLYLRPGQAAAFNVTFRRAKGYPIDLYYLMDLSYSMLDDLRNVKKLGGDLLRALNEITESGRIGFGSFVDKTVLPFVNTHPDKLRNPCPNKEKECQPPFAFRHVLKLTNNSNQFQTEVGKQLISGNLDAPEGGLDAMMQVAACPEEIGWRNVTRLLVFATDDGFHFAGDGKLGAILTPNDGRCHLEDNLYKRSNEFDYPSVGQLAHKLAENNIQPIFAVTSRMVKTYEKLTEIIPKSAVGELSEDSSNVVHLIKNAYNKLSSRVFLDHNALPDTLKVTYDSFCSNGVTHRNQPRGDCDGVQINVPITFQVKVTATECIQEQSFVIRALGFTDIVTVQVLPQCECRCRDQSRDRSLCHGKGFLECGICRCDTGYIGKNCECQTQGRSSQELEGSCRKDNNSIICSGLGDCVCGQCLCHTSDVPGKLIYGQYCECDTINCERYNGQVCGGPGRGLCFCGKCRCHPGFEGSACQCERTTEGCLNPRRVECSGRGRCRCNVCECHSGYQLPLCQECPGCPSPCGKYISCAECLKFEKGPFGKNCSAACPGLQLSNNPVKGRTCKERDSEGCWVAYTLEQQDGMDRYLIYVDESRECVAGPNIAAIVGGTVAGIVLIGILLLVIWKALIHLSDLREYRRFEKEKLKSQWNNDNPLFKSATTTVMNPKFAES
In data set [3] the target is Integrin alpha-5/beta-1 (Homo sapiens, UniProt P05556+P08648). Nature of the data set: Binding affinity to alpha5beta1 integrin receptor (unknown origin) preincubated for 30 mins followed by 30 mins incubation in fibronectin coated wells by fluorescence based assay. It is filed as protein-complex assay.
The target of data set [4] is T3, Integrin alpha-4/beta-1 (Homo sapiens, UniProt P05556+P13612). Briefly: Binding affinity to alpha4beta1 integrin receptor (unknown origin) preincubated for 30 mins followed by 30 mins incubation in fibronectin coated wells by fluorescence based assay. In kind it is protein-complex assay.
T3 sequence (P05556 whole entry): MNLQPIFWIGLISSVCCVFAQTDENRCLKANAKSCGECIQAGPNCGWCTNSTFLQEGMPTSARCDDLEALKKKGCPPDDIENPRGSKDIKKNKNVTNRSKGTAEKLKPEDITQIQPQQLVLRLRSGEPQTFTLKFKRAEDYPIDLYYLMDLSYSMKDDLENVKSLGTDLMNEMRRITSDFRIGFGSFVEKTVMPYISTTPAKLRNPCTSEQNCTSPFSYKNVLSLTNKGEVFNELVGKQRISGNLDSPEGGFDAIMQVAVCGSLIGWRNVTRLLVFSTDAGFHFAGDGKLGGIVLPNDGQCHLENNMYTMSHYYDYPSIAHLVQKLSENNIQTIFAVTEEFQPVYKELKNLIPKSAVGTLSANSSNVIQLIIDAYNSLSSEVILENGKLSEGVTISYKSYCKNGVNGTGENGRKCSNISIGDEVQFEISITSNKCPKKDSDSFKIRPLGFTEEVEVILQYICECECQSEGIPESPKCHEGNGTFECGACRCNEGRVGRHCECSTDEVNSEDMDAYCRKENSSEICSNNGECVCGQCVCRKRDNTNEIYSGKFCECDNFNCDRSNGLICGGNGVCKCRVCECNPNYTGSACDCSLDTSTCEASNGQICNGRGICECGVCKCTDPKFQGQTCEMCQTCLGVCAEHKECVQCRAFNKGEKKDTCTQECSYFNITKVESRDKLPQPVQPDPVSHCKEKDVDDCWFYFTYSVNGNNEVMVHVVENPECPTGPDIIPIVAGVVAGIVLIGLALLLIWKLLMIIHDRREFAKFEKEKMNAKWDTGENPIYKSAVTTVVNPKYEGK
T3 sequence (P13612 whole entry): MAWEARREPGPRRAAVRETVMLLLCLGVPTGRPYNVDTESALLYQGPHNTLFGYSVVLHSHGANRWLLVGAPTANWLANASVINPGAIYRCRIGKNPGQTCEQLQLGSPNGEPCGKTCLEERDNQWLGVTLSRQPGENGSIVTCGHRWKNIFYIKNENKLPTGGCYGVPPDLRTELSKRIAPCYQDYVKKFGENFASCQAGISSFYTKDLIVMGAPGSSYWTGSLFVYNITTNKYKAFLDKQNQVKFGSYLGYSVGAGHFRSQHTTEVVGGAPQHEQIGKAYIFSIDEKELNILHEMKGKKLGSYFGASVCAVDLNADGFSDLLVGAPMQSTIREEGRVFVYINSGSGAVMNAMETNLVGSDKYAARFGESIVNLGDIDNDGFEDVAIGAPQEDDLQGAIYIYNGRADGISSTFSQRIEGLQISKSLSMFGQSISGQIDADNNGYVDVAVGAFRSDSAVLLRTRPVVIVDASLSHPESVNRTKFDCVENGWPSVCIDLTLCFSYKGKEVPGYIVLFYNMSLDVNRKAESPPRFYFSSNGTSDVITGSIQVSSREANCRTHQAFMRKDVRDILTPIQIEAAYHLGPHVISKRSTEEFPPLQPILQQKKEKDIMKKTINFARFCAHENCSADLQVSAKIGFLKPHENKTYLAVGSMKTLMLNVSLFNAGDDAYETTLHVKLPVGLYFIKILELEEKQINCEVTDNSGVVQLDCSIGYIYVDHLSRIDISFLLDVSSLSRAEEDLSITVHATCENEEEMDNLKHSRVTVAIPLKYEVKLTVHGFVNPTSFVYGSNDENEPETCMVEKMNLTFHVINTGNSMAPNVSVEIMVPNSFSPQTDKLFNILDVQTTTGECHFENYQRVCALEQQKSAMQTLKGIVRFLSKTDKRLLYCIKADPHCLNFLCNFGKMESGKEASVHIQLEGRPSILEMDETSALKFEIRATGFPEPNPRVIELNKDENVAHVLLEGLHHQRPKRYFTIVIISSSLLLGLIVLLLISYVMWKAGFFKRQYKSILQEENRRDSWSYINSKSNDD
Data set [5] concerns the target T2, Integrin alpha-M/beta-2. Briefly: Binding affinity to alphaMbeta2 integrin receptor (unknown origin) preincubated for 30 mins followed by 30 mins incubation in fibrinogen coated wells by fluorescence based assay. In kind it is protein-complex assay.
Data set [6] concerns the target T3, Integrin alpha-4/beta-1. Nature of the data set: Binding affinity to alpha4beta1 integrin receptor (unknown origin) preincubated for 30 mins followed by 30 mins incubation in vascular cell adhesion molecule 1-induced cell adhesion coated wells by fluorescence based assay. In kind it is protein-complex assay.
The target in data set [7] is T3, Integrin alpha-4/beta-1. Nature of the data set: Agonist activity at alpha4beta1 integrin receptor in human Jurkat E6.1 cells assessed as inhibition of fibronectin-induced cell adhesion pre-incubated for 30 mins followed by 30 mins incubation in fibronectin coated wells by fluorescence plate reader assay. In kind it is cell-based.
The target of data set [8] is T1, Integrin alpha4/beta7 complex. Nature of the data set: Binding affinity to alpha4beta7 integrin receptor (unknown origin) preincubated for 30 mins followed by 30 mins incubation in mucosal vascular add-ressin cell adhesion molecule 1 coated wells by fluorescence based assay. In kind it is protein-complex assay.
Data set [9] in a line: Stability in mouse serum assessed as parent compound remaining incubated upto 3 hrs by RP HPLC analysis. In kind it is ADME, cell-free. The following applies: read-out: Stability. In outline:
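Peptide stock (10 mM in Tris buffer pH 7.4) diluted 1:20 into mouse serum and held at 37 °C. […] Remaining peptide in the supernatant measured by RP HPLC. Triplicate, repeated three times.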

Regarding `Cc1ccccc1NC(=O)N1C(=O)CC1CC(=O)NCC(=O)O` (centres undefined), the EC50 in [1] and in data set [2] was more than 5 µM throughout. In the case of `Cc1ccccc1NC(=O)Nc1ccc(C[C@@H]2NC(=O)C[C@@H](C(=O)O)NC(=O)[C@H](C(C)C)NC(=O)[C@H](C)NC(=O)[C@H](Cc3ccccc3)NC2=O)cc1` ([Phe(4-NH2)]([CO-NH(2-Me-phenyl)])FAVD-OH; lactam N-5), the IC50 – broadly, the concentration that inhibits the measured activity by half – was more than 5 µM in data set [3]; 0.976 µM in [4]; more than 5 µM in data set [5]; 0.899 µM in data set [6]; more than 5 µM in data set [8]. The EC50 – broadly, the midpoint of the concentration-response curve – in data set [7] is 1.06 µM. For the compound `Cc1ccccc1NC(=O)Nc1ccc(C[C@@H]2NC(=O)C[C@@H](C(=O)O)NC(=O)[C@H](C(C)C)NC(=O)[C@H](CC(=O)O)NC(=O)[C@H](CC(C)C)NC2=O)cc1` ([Phe(4-NH2)]([CO-NH(2-Me-phenyl)])LDVD-OH; lactam N-5), the remaining at 3 h in data set [9] was more than 85%. For the compound `Cc1ccccc1NC(=O)Nc1ccc(C[C@@H]2NC(=O)C[C@@H](C)NC(=O)[C@H](C(C)C)NC(=O)[C@H](CC(=O)O)NC(=O)[C@H](CC(C)C)NC2=O)cc1` (cyclo([Phe(4-NH2)]([CO-NH(2-Me-phenyl)])LDV[d(β3hA)])), the EC50 in [7] is more than 5 µM. The same measure, in the same setting: the figure for `Cc1ccccc1NC(=O)Nc1ccc(C[C@H]2NC(=O)C[C@@H](C(=O)O)NC(=O)[C@H](c3ccccc3)NC(=O)[C@H](CC(=O)O)NC(=O)[C@H](CC(C)C)NC2=O)cc1` ([dPhe(4-NH2)]([CO-NH(2-Me-phenyl)])LD[Phg]D-OH; lactam N-5) is more than 5 µM. For the compound `CCCNC(=O)[C@@H]1CC(=O)N[C@@H](Cc2ccc(NC(=O)Nc3ccccc3C)cc2)C(=O)N[C@@H](CC(C)C)C(=O)N[C@@H](CC(=O)O)C(=O)N[C@@H](C(C)C)C(=O)N1` ([Phe(4-NH2)]([CO-NH(2-Me-phenyl)])LDVD-NHPr; lactam N-5), in [7], the EC50 is more than 5 µM. `Cc1ccccc1NC(=O)Nc1ccc(C[C@H]2NC(=O)C[C@@H](C)NC(=O)[C@H](C(C)C)NC(=O)[C@H](CC(=O)O)NC(=O)[C@H](CC(C)C)NC2=O)cc1` (cyclo(DV[d(β3hA)][dPhe(4-NH2)]([CO-NH(2-Me-phenyl)])L)): the EC50 in data set [7] was more than 5 µM.

`Cc1ccccc1NC(=O)Nc1ccc(C[C@H]2NC(=O)C[C@@H](C(=O)O)NC(=O)[C@H](C(C)C)NC(=O)[C@H](CC(=O)O)NC(=O)[C@H](CC(C)C)NC2=O)cc1` ([dPhe(4-NH2)]([CO-NH(2-Me-phenyl)])LDVD-OH; lactam N-5): the remaining at 3 h in [9] is more than 85%. As to `Cc1ccccc1NC(=O)Nc1ccc(C[C@@H]2NC(=O)C[C@@H](C(=O)O)NC(=O)[C@H](C(C)C)NC(=O)[C@H](CC(=O)O)NC(=O)[C@H](Cc3ccccc3)NC2=O)cc1` ([Phe(4-NH2)]([CO-NH(2-Me-phenyl)])FDVD-OH; lactam N-5), the EC50 in data set [7] was more than 5 µM. For `Cc1ccccc1NC(=O)Nc1ccc(CC(=O)N[C@@H](CC(C)C)C(=O)N[C@@H](CC(=O)O)C(=O)N[C@H](C(=O)N2CCC[C@H]2C(=O)O)C(C)C)cc1` ({NH(2-Me-phenyl)-CO}-[X1]LDVP-OH), the IC50 in data set [5] and in data set [8] was more than 1 µM each time. With `Cc1ccccc1NC(=O)N1C(=O)CC1CC(=O)O` (centres undefined), the EC50 in [1] and in data set [2] was more than 5 µM each time.
